Our source for the MIC values is ChEMBL document CHEMBL4823277, “Novel chalcone-conjugated, multi-flexible end-group coumarin thiazole hybrids as potential antibacterial repressors against methicillin-resistant Staphylococcus aureus” (Eur J Med Chem, 2021).

In brackets after ≈: the same amount, converted by molar mass.

What all share (assay type): functional
Assay [1] deals with Staphylococcus aureus. The assay is described as follows: Antibacterial activity against methicillin-resistant Staphylococcus aureus N315 by microbroth dilution method. The procedure, abridged: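 Minimum inhibitory concentration against MRSA N315 determined by micro broth dilution in microdilution plates.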
For the next assay, the system named is Enterococcus faecalis. The assay is described as follows: Antibacterial activity against Enterococcus faecalis by microbroth dilution method.
The test system of assay [2] is Staphylococcus aureus. Description: Antibacterial activity against Staphylococcus aureus by microbroth dilution method.
The subject of assay [3] is Staphylococcus aureus. The assay is described as follows: Antibacterial activity against Staphylococcus aureus ATCC 25923 by microbroth dilution method.
The subject of assay [4] is Staphylococcus aureus. Description: Antibacterial activity against Staphylococcus aureus ATCC 29213 by microbroth dilution method.
The subject of a further assay is Klebsiella pneumoniae. Description: Antibacterial activity against Klebsiella pneumonia by microbroth dilution method.
In assay [5] the test system is Escherichia coli. Description: Antibacterial activity against Escherichia coli by microbroth dilution method.
Assay [6] has as its system Pseudomonas aeruginosa. The assay is described as follows: Antibacterial activity against Pseudomonas aeruginosa by microbroth dilution method.
The subject of a further assay is Acinetobacter baumannii. The assay is described as follows: Antibacterial activity against Acinetobacter baumannii by microbroth dilution method.
Assay [7] concerns Pseudomonas aeruginosa. Description: Antibacterial activity against Pseudomonas aeruginosa ATCC 27853 by microbroth dilution method.
In assay [8] the test system is Escherichia coli. Description: Antibacterial activity against Escherichia coli ATCC 25922 by microbroth dilution method.

As for `O=C(/C(=C/c1ccc(Br)cc1)Oc1ccc2c(CN(CCO)CCO)cc(=O)oc2c1)c1nccs1`, the MIC with Staphylococcus aureus [1] came out at 136 µM (≈ 77.7 µg/mL); in the assay with Enterococcus faecalis, 136 µM (≈ 77.7 µg/mL); against Staphylococcus aureus [2], 68 µM (≈ 38.9 µg/mL); in the assay with Staphylococcus aureus [3] it was 272 µM (≈ 155 µg/mL); against Staphylococcus aureus [4], 272 µM (≈ 155 µg/mL); against Klebsiella pneumoniae, 1090 µM (≈ 621 µg/mL). Also, the MIC in the assay on Escherichia coli [5] worked out at 1090 µM (≈ 621 µg/mL); in the assay on Pseudomonas aeruginosa [6] it was 272 µM (≈ 155 µg/mL); against Acinetobacter baumannii, 543 µM (≈ 310 µg/mL); against Pseudomonas aeruginosa [7], 1090 µM (≈ 621 µg/mL); in the assay on Escherichia coli [8] it was 543 µM (≈ 310 µg/mL).
As to `Cc1ccc2c(/C=C(\Oc3ccc4c(CN(CCO)CCO)cc(=O)oc4c3)C(=O)c3nccs3)c[nH]c2c1`, the MIC against Staphylococcus aureus [1] was 117 µM (≈ 63.8 µg/mL); against Enterococcus faecalis, 15 µM (≈ 8.18 µg/mL); in the assay on Staphylococcus aureus [2], 29 µM (≈ 15.8 µg/mL); in the assay with Staphylococcus aureus [3] it was 7 µM (≈ 3.82 µg/mL); against Staphylococcus aureus [4], 117 µM (≈ 63.8 µg/mL); in the assay with Klebsiella pneumoniae, 235 µM (≈ 128 µg/mL). Further, the minimal inhibitory concentration (MIC) against Escherichia coli [5] came out at 235 µM (≈ 128 µg/mL); in the assay on Pseudomonas aeruginosa [6] it was 117 µM (≈ 63.8 µg/mL); against Acinetobacter baumannii, 117 µM (≈ 63.8 µg/mL); in the assay on Pseudomonas aeruginosa [7] it was 59 µM (≈ 32.2 µg/mL); against Escherichia coli [8], 235 µM (≈ 128 µg/mL).
For `O=C(COc1ccc2c(CN(CCO)CCO)cc(=O)oc2c1)c1nccs1`, the MIC was 20 µM (≈ 8.09 µg/mL) with Staphylococcus aureus [1]; 316 µM (≈ 128 µg/mL) with Enterococcus faecalis; 316 µM (≈ 128 µg/mL) against Staphylococcus aureus [2]; 633 µM (≈ 256 µg/mL) against Staphylococcus aureus [3]; 1270 µM (≈ 512 µg/mL) in the assay with Staphylococcus aureus [4]; 316 µM (≈ 128 µg/mL) with Klebsiella pneumoniae. The minimal inhibitory concentration (MIC) in the assay with Escherichia coli [5] came to 316 µM (≈ 128 µg/mL); against Pseudomonas aeruginosa [6], 633 µM (≈ 256 µg/mL); in the assay with Acinetobacter baumannii, 633 µM (≈ 256 µg/mL); against Pseudomonas aeruginosa [7], 1270 µM (≈ 512 µg/mL); in the assay on Escherichia coli [8], 633 µM (≈ 256 µg/mL).
`O=C(/C(=C/c1ccccc1)Oc1ccc2c(CN(CCO)CCO)cc(=O)oc2c1)c1nccs1`: the minimal inhibitory concentration (MIC) was 130 µM (≈ 64 µg/mL) in the assay on Staphylococcus aureus [1]; 130 µM (≈ 64 µg/mL) against Enterococcus faecalis; 260 µM (≈ 128 µg/mL) with Staphylococcus aureus [2]; 1040 µM (≈ 512 µg/mL) in the assay with Staphylococcus aureus [3]; 1040 µM (≈ 512 µg/mL) in the assay on Staphylococcus aureus [4]; 1040 µM (≈ 512 µg/mL) in the assay with Klebsiella pneumoniae. For the same molecule, the minimal inhibitory concentration (MIC) in the assay with Escherichia coli [5] was found to be 1040 µM (≈ 512 µg/mL); against Pseudomonas aeruginosa [6], 520 µM (≈ 256 µg/mL); with Acinetobacter baumannii, 1040 µM (≈ 512 µg/mL); in the assay on Pseudomonas aeruginosa [7], 520 µM (≈ 256 µg/mL); against Escherichia coli [8], 260 µM (≈ 128 µg/mL).
`O=C(/C(=C/c1ccc(Cl)cc1)Oc1ccc2c(CN(CCO)CCO)cc(=O)oc2c1)c1nccs1`: the MIC in the assay on Staphylococcus aureus [1] came out at 121 µM (≈ 63.8 µg/mL); with Enterococcus faecalis, 243 µM (≈ 128 µg/mL); against Staphylococcus aureus [2], 243 µM (≈ 128 µg/mL); in the assay on Staphylococcus aureus [3] it was 243 µM (≈ 128 µg/mL); in the assay with Staphylococcus aureus [4], 243 µM (≈ 128 µg/mL); with Klebsiella pneumoniae it was 486 µM (≈ 256 µg/mL). In addition, the MIC was determined as 486 µM (≈ 256 µg/mL) in the assay on Escherichia coli [5]; 61 µM (≈ 32.1 µg/mL) against Pseudomonas aeruginosa [6]; 243 µM (≈ 128 µg/mL) in the assay with Acinetobacter baumannii; 243 µM (≈ 128 µg/mL) against Pseudomonas aeruginosa [7]; 486 µM (≈ 256 µg/mL) with Escherichia coli [8].
As for `O=C(/C(=C/c1ccc(F)cc1)Oc1ccc2c(CN(CCO)CCO)cc(=O)oc2c1)c1nccs1`, the minimal inhibitory concentration (MIC) with Staphylococcus aureus [1] was found to be 125 µM (≈ 63.8 µg/mL); in the assay on Enterococcus faecalis it was 125 µM (≈ 63.8 µg/mL); with Staphylococcus aureus [2], 125 µM (≈ 63.8 µg/mL); in the assay on Staphylococcus aureus [3], 251 µM (≈ 128 µg/mL); against Staphylococcus aureus [4], 251 µM (≈ 128 µg/mL); against Klebsiella pneumoniae, 251 µM (≈ 128 µg/mL). Moreover, the MIC stood at 1000 µM (≈ 512 µg/mL) against Escherichia coli [5]; 1000 µM (≈ 512 µg/mL) in the assay on Pseudomonas aeruginosa [6]; 251 µM (≈ 128 µg/mL) with Acinetobacter baumannii; 251 µM (≈ 128 µg/mL) in the assay with Pseudomonas aeruginosa [7]; 251 µM (≈ 128 µg/mL) against Escherichia coli [8].
Regarding `O=C(/C(=C/c1ccc(Cl)cc1Cl)Oc1ccc2c(CN(CCO)CCO)cc(=O)oc2c1)c1nccs1`, the minimum inhibitory concentration (MIC) is 7 µM (≈ 3.93 µg/mL) against Staphylococcus aureus [1]; 228 µM (≈ 128 µg/mL) in the assay with Enterococcus faecalis; 228 µM (≈ 128 µg/mL) in the assay on Staphylococcus aureus [2]; 456 µM (≈ 256 µg/mL) against Staphylococcus aureus [3]; 456 µM (≈ 256 µg/mL) with Staphylococcus aureus [4]; 228 µM (≈ 128 µg/mL) against Klebsiella pneumoniae. The MIC against Escherichia coli [5] was 228 µM (≈ 128 µg/mL); against Pseudomonas aeruginosa [6], 114 µM (≈ 64 µg/mL); in the assay with Acinetobacter baumannii it was 114 µM (≈ 64 µg/mL); against Pseudomonas aeruginosa [7], 228 µM (≈ 128 µg/mL); against Escherichia coli [8] it was 456 µM (≈ 256 µg/mL).
`Cc1ccc(/C=C(\Oc2ccc3c(CN(CCO)CCO)cc(=O)oc3c2)C(=O)c2nccs2)cc1`: the MIC is 63 µM (≈ 31.9 µg/mL) against Staphylococcus aureus [1]; 63 µM (≈ 31.9 µg/mL) against Enterococcus faecalis; 126 µM (≈ 63.8 µg/mL) against Staphylococcus aureus [2]; 63 µM (≈ 31.9 µg/mL) against Staphylococcus aureus [3]; 126 µM (≈ 63.8 µg/mL) in the assay with Staphylococcus aureus [4]; 63 µM (≈ 31.9 µg/mL) in the assay on Klebsiella pneumoniae. The minimal inhibitory concentration (MIC) in the assay with Escherichia coli [5] is 16 µM (≈ 8.11 µg/mL); in the assay on Pseudomonas aeruginosa [6], 253 µM (≈ 128 µg/mL); against Acinetobacter baumannii, 253 µM (≈ 128 µg/mL); with Pseudomonas aeruginosa [7] it was 505 µM (≈ 256 µg/mL); in the assay with Escherichia coli [8], 126 µM (≈ 63.8 µg/mL).
As to `CCn1cc(/C=C(\Oc2ccc3c(CN(CCO)CCO)cc(=O)oc3c2)C(=O)c2nccs2)c2ccccc21`, the MIC against Staphylococcus aureus [1] is 114 µM (≈ 63.8 µg/mL); against Enterococcus faecalis, 14 µM (≈ 7.84 µg/mL); in the assay on Staphylococcus aureus [2] it was 29 µM (≈ 16.2 µg/mL); against Staphylococcus aureus [3] it was 7 µM (≈ 3.92 µg/mL); with Staphylococcus aureus [4], 57 µM (≈ 31.9 µg/mL); in the assay on Klebsiella pneumoniae, 229 µM (≈ 128 µg/mL). For the same molecule, the MIC was 229 µM (≈ 128 µg/mL) in the assay on Escherichia coli [5]; 114 µM (≈ 63.8 µg/mL) in the assay with Pseudomonas aeruginosa [6]; 57 µM (≈ 31.9 µg/mL) in the assay on Acinetobacter baumannii; 57 µM (≈ 31.9 µg/mL) in the assay on Pseudomonas aeruginosa [7]; 229 µM (≈ 128 µg/mL) against Escherichia coli [8].
For `O=C(/C(=C/c1ccccc1Cl)Oc1ccc2c(CN(CCO)CCO)cc(=O)oc2c1)c1nccs1`, the MIC with Staphylococcus aureus [1] came out at 61 µM (≈ 32.1 µg/mL); with Enterococcus faecalis, 121 µM (≈ 63.8 µg/mL); against Staphylococcus aureus [2], 121 µM (≈ 63.8 µg/mL); in the assay with Staphylococcus aureus [3], 486 µM (≈ 256 µg/mL); in the assay with Staphylococcus aureus [4] it was 486 µM (≈ 256 µg/mL); in the assay with Klebsiella pneumoniae, 972 µM (≈ 512 µg/mL). In addition, the MIC in the assay on Escherichia coli [5] was determined as 972 µM (≈ 512 µg/mL); in the assay with Pseudomonas aeruginosa [6], 486 µM (≈ 256 µg/mL); in the assay on Acinetobacter baumannii, 486 µM (≈ 256 µg/mL); in the assay with Pseudomonas aeruginosa [7] it was 243 µM (≈ 128 µg/mL); against Escherichia coli [8] it was 243 µM (≈ 128 µg/mL).
Take `O=C(/C(=C/c1ccc([N+](=O)[O-])cc1)Oc1ccc2c(CN(CCO)CCO)cc(=O)oc2c1)c1nccs1`: the minimal inhibitory concentration (MIC) against Staphylococcus aureus [1] is 7 µM (≈ 3.76 µg/mL); against Enterococcus faecalis, 119 µM (≈ 64 µg/mL); against Staphylococcus aureus [2], 119 µM (≈ 64 µg/mL); against Staphylococcus aureus [3], 60 µM (≈ 32.3 µg/mL); against Staphylococcus aureus [4] it was 119 µM (≈ 64 µg/mL); with Klebsiella pneumoniae, 238 µM (≈ 128 µg/mL). Besides, the MIC in the assay on Escherichia coli [5] was found to be 119 µM (≈ 64 µg/mL); in the assay with Pseudomonas aeruginosa [6], 476 µM (≈ 256 µg/mL); against Acinetobacter baumannii, 238 µM (≈ 128 µg/mL); against Pseudomonas aeruginosa [7], 238 µM (≈ 128 µg/mL); against Escherichia coli [8], 119 µM (≈ 64 µg/mL).
In the case of `O=C(/C(=C/c1c[nH]c2cc(Cl)ccc12)Oc1ccc2c(CN(CCO)CCO)cc(=O)oc2c1)c1nccs1`, the MIC worked out at 57 µM (≈ 32.3 µg/mL) against Staphylococcus aureus [1]; 57 µM (≈ 32.3 µg/mL) against Enterococcus faecalis; 113 µM (≈ 64 µg/mL) in the assay with Staphylococcus aureus [2]; 57 µM (≈ 32.3 µg/mL) against Staphylococcus aureus [3]; 57 µM (≈ 32.3 µg/mL) in the assay on Staphylococcus aureus [4]; 57 µM (≈ 32.3 µg/mL) with Klebsiella pneumoniae. Moreover, the minimal inhibitory concentration (MIC) came out at 226 µM (≈ 128 µg/mL) against Escherichia coli [5]; 226 µM (≈ 128 µg/mL) in the assay on Pseudomonas aeruginosa [6]; 113 µM (≈ 64 µg/mL) in the assay on Acinetobacter baumannii; 113 µM (≈ 64 µg/mL) with Pseudomonas aeruginosa [7]; 226 µM (≈ 128 µg/mL) in the assay with Escherichia coli [8].
As to `O=C(/C(=C/c1c[nH]c2ccccc12)Oc1ccc2c(CN(CCO)CCO)cc(=O)oc2c1)c1nccs1`, the minimum inhibitory concentration (MIC) came to 15 µM (≈ 7.97 µg/mL) in the assay with Staphylococcus aureus [1]; 60 µM (≈ 31.9 µg/mL) against Enterococcus faecalis; 120 µM (≈ 63.8 µg/mL) in the assay with Staphylococcus aureus [2]; 120 µM (≈ 63.8 µg/mL) against Staphylococcus aureus [3]; 120 µM (≈ 63.8 µg/mL) in the assay on Staphylococcus aureus [4]; 60 µM (≈ 31.9 µg/mL) in the assay on Klebsiella pneumoniae. Further, the minimal inhibitory concentration (MIC) against Escherichia coli [5] amounted to 241 µM (≈ 128 µg/mL); with Pseudomonas aeruginosa [6] it was 241 µM (≈ 128 µg/mL); against Acinetobacter baumannii, 482 µM (≈ 256 µg/mL); in the assay with Pseudomonas aeruginosa [7], 482 µM (≈ 256 µg/mL); in the assay on Escherichia coli [8], 241 µM (≈ 128 µg/mL).
